From ChEMBL document CHEMBL1142273, “SAR studies of capsazepinoid bronchodilators 3: The thiourea part (coupling region) and the 2-(4-chlorophenyl)ethyl moiety (C-region)” (Bioorg Med Chem, 2008)

Columns and labels:
Homo sapiens [1] = species on record: Homo sapiens; assay: Bronchorelaxing effect in leukotriene D4-contracted human lung small airways model assessed as remaining contraction at 10 uM relative to control; format: functional
Outline: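 Human small airways (0.5–1.5 mm diameter) from lobectomy tissue, stretched to 1.2 mN and accepted when two control LTD4 contractions differed by under 10%. Test substance at 10 µM was present for one whole cycle: 1 h LTD4-free PSS, then 30 min with 10 nM LTD4. The contraction was compared with the preceding one and given as % remaining, mean ± SEM. Paired preparations per chamber were averaged.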

Homo sapiens [2] = species on record: Homo sapiens; assay: Bronchorelaxing effect in leukotriene D4-contracted small human lung small airways model assessed as remaining contraction at 1 uM after 3 hrs relative to control
Homo sapiens [3] = species on record: Homo sapiens; assay: Bronchorelaxing effect in leukotriene D4-contracted small human lung small airways model assessed as remaining contraction at 1 uM after 4.5 hrs relative to control
Homo sapiens [4] = species on record: Homo sapiens; assay: Bronchorelaxing effect in leukotriene D4-contracted small human lung small airways model assessed as remaining contraction at 1 uM after 1.5 hrs relative to control
Homo sapiens [5] = species on record: Homo sapiens; assay: Bronchorelaxing effect in leukotriene D4-contracted small human lung small airways model assessed as remaining contraction at 1 uM after 6 hrs relative to control

Work on O=C(NCCc1ccc(Cl)cc1)N1CCCc2cc(O)c(O)cc2C1 yielded an Activity (Homo sapiens [1]) of 73%.

Compound Oc1c(O)c(Cl)c2c(c1Cl)CCN(C(=S)NCCc1ccccc1Cl)C2 has an Activity (Homo sapiens [1]) of 10%.

Work on Oc1c(O)c(Cl)c2c(c1Cl)CCN(C(=S)NCCc1ccc(F)cc1)C2 yielded an Activity (Homo sapiens [1]) of 6%.

Oc1c(O)c(Cl)c2c(c1Cl)CCN(C(=S)NCc1ccc(Cl)cc1)C2 showed an Activity (Homo sapiens [1]) of 19%.

Work on Oc1cc2c(cc1O)CN(C(=S)NCCc1ccccc1Cl)CCC2 yielded an Activity (Homo sapiens [1]) of 56%.

Compound Oc1ccc(CCNC(=S)N2CCc3c(Cl)c(O)c(O)c(Cl)c3C2)cc1 has an Activity (Homo sapiens [1]) of 22%.

In the case of Oc1cc2c(cc1O)CN(C(=S)NCCc1ccc(F)cc1)CCC2, the Activity (Homo sapiens [1]) is reported as 68%.

With CC(C)(C)c1ccc(CCNC(=S)N2CCc3c(Cl)c(O)c(O)c(Cl)c3C2)cc1 the Activity (Homo sapiens [1]) was 69%.

Oc1cc2c(cc1O)CN(C(=S)NCCc1ccccc1)CCC2 showed an Activity (Homo sapiens [1]) of 71%.

Compound O=C(CCCc1ccc(Cl)cc1)N1CCc2c(Cl)c(O)c(O)c(Cl)c2C1 has an Activity (Homo sapiens [2]) of 65%, an Activity (Homo sapiens [3]) of 55% and an Activity (Homo sapiens [4]) of 80%. For the same compound, the Activity (Homo sapiens [1]) was 16% and the Activity (Homo sapiens [5]) was 45%.

CCCCCCCCNC(=S)N1CCc2c(Cl)c(O)c(O)c(Cl)c2C1 showed an Activity (Homo sapiens [1]) of 69%.

Work on Oc1c(O)c(Cl)c2c(c1Cl)CCN(C(=S)NCCc1cccnc1)C2 yielded an Activity (Homo sapiens [1]) of 30%.

Work on O=C(NCCc1ccc(Cl)cc1)N1CCc2cc(O)c(O)cc2C1 yielded an Activity (Homo sapiens [1]) of 69%.

Oc1c(O)c(Cl)c2c(c1Cl)CCN(C(=S)NCCc1ccc(Cl)cc1)C2 was tested, and the Activity (Homo sapiens [2]) was 57%, the Activity (Homo sapiens [3]) was 44% and the Activity (Homo sapiens [4]) was 79%. The Activity (Homo sapiens [1]) was 14% and the Activity (Homo sapiens [5]) was 32%.

For Oc1c(O)c(Cl)c2c(c1Cl)CCN(C(=S)NCCCc1ccccc1)C2, the Activity (Homo sapiens [1]) was 11%.

For O=C(NCCc1ccc(Cl)cc1)N1CCc2c(Cl)c(O)c(O)c(Cl)c2C1, the Activity (Homo sapiens [2]) was 81%, the Activity (Homo sapiens [3]) was 78% and the Activity (Homo sapiens [4]) was 91%. The Activity (Homo sapiens [1]) was 16% and the Activity (Homo sapiens [5]) was 71%.

With Oc1cc2c(cc1O)CN(C(=S)NCc1ccc(Cl)cc1)CCC2 the Activity (Homo sapiens [1]) was 70%.

Oc1c(O)c(Cl)c2c(c1Cl)CCN(C(=S)NCc1ccccc1)C2 was tested, and the Activity (Homo sapiens [1]) was 10%.

Oc1c(O)c(Cl)c2c(c1Cl)CCN(C(=S)NCCc1ccccc1)C2 showed an Activity (Homo sapiens [1]) of 8%.

With Oc1c(O)c(Cl)c2c(c1Cl)CCN(C(=S)NCCc1ccc(Br)cc1)C2 the Activity (Homo sapiens [1]) was 17%.

Work on CCCCCCCCNC(=S)N1CCCc2cc(O)c(O)cc2C1 yielded an Activity (Homo sapiens [1]) of 69%.

With O=C(NCCc1ccc(Cl)cc1)C1CCc2cc(O)ccc2C1 (centres undefined) the Activity (Homo sapiens [1]) was 78%.

Oc1cc2c(cc1O)CN(C(=S)NCCCc1ccccc1)CCC2 showed an Activity (Homo sapiens [1]) of 84%.

In the case of O=C(CCCc1ccc(Cl)cc1)N1CCCc2cc(O)c(O)cc2C1, the Activity (Homo sapiens [1]) is reported as 54%.

Compound CC(C)(C)c1ccc(CCNC(=S)N2CCCc3cc(O)c(O)cc3C2)cc1 has an Activity (Homo sapiens [1]) of 80%.

Oc1c(O)c(Cl)c2c(c1Cl)CCN(C(=S)NCCc1cccc(Cl)c1)C2 gave an Activity (Homo sapiens [1]) of 27%.

With Oc1c(O)c(Cl)c2c(c1Cl)CCN(C(=S)NCCc1ccncc1)C2 the Activity (Homo sapiens [1]) was 33%.

O=C(NCCc1ccc(Cl)cc1)c1ccc2cc(O)ccc2c1 was tested, and the Activity (Homo sapiens [1]) was 90%.

Compound Oc1cc2c(cc1O)CN(C(=S)NCCc1cccc(Cl)c1)CCC2 has an Activity (Homo sapiens [1]) of 76%.

With Oc1c(O)c(Cl)c2c(c1Cl)CCN(C(=S)NCCc1ccccn1)C2 the Activity (Homo sapiens [1]) was 26%.

Work on Oc1cc2c(cc1O)CN(C(=S)NCCc1ccc(Br)cc1)CCC2 yielded an Activity (Homo sapiens [1]) of 67%.

O=C(CCCc1ccc(Cl)cc1)N1CCc2cc(O)c(O)cc2C1 was tested, and the Activity (Homo sapiens [1]) was 47%.
